CendR NRP1 mod: modulators of CendR peptide binding to human neuropilin-1; inhibition, % at 25 µM; FAM-RPARPAR peptide binding to NRP-1, fluorescence polarization; actives 0.85% (n = 360,000);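 active = inhibition or corrected inhibition above about 18%, plus a signal ratio from 0.5 to 1.5, limit read from the data, passing the limit was not always enough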
proKLK7 act: proKLK7 (human) activation, primary screen; purified proKLK7, EDANS-DABCYL substrate fluorescence; 100% is mature enzyme control, 0% vehicle; P49862; actives 0.9% (n = 370,000); activation, % at 7 µM;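 active = activation above the mean of all tested compounds plus 3 SD, computed per campaign excluding outliers beyond control limits, cut at about 13% in these data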
DDE Tn7 FP inh: DD(E)-Tn7 binding inhibition, primary FP screen; P02675; FP displacement of FITC-Tn7 peptide from fibrin DD(E); 0% = median of compound wells per plate; inhibition, % at 8.3 µM; actives 0.13% (n = 370,000); AID 720508;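 active = inhibition above the mean of compounds falling within the control limits plus 3 SD of them, cut at about 14% in these data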;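 also: 0% = plate median of compound wells and 100% = 10 µM Aha-Tn7 peptide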
Target sequence (P02675 whole entry, looked up): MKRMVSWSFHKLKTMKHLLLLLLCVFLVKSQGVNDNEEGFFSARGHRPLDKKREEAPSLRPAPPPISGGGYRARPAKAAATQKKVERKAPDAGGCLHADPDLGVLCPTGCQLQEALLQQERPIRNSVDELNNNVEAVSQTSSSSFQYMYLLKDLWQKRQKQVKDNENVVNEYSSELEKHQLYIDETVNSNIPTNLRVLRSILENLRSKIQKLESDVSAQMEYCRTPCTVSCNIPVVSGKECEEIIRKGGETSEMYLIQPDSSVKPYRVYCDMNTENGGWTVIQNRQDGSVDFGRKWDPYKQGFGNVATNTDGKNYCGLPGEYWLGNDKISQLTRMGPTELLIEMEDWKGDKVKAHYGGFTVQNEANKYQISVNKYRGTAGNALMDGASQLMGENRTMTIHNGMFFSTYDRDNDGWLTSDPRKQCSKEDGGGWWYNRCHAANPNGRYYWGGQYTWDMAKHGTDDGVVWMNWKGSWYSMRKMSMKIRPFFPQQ
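Assay system: human fibrin DD(E) protein / Input: 2 µM fibrin DD(E) / Benchmarks: high control of 10 µM Aha-Tn7 peptide / Measured by: fluorescence polarization of the labelled Tn7 tracer / Medium: Tris buffer with calcium and detergent, pH 7.8 / Timing: 10 min compound pre-incubation, 3 h probe incubation at room temperature / Repeats: one replicate per compound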
DDE Tn6 FP inh: inhibitors of Tn6 peptide binding to human fibrin DD(E); inhibition, % at 8.3 µM; actives 0.21% (n = 370,000); P02675; Fibrin DD(E) TRITC-Tn6 fluorescence polarization displacement;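 active = inhibition above a per-campaign cutoff: mean of compounds within control limits plus 3 SD, cut at about 15% in these data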;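 also: 0% = median of all compound wells on the plate and 100% = blocking peptide control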
PLCg1 inh: inhibitors of human phospholipase C gamma1; purified PLC-gamma1, fluorogenic substrate, fluorescence; actives 0.84% (n = 370,000); inhibition, % at 12.2 µM; AID 720700; P19174
PLC-beta3 inh: inhibitors of human phospholipase C beta3 | Q01970 | Purified PLC-beta3, fluorogenic substrate, fluorescence | inhibition, % at 12.2 µM | actives 0.18% (n = 370,000); in the data active = inhibition above about 11%;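 also: 0% = median of compound wells on plate and 100% = full blocker control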
PLCg1 ctr: PLC-gamma1 inhibition, counter-screen for PLC-beta3 hits. shares compounds with PLCg1 inh. purified PLC-gamma1, fluorogenic substrate, fluorescence. inhibition, % at 12.3 µM. actives 3.1% (n = 3,300)
PLCb3 confirm: confirmation of human PLC-beta3 inhibitors; shares compounds with PLCg1 inh; purified PLC-beta3, fluorogenic substrate fluorescence; inhibition, % at 12.3 µM; actives 1% (n = 3,300); AID 743261; in the data active = inhibition above about 11%
Starred values were filed as active, the others as inactive; · = not tested or not shown. The list is not random: actives were taken first. Their share in the collection is about 3%. Rule as the data show it, unless noted: active = inhibition above about 9.5%; inactive = the rest.

SMILES	CendR NRP1 mod	proKLK7 act	DDE Tn7 FP inh	DDE Tn6 FP inh	PLCg1 inh	PLC-beta3 inh	PLCg1 ctr	PLCb3 confirm
CCOC(=O)[C@]12CCCCC/C=C\1N(Cc1ccc(OC)cc1)C(=O)[C@H]2CC(=O)N1CCSCC1	·	0	9	4	0	1	·	·
CCO[C@H]1OC(C(=O)NCc2ccccc2)=C[C@@H](c2ccc(C(F)(F)F)cc2)[C@@H]1CCCO	15	0	1	-4	2	2	·	·
CN1CCc2c(sc3c2C(=O)NC(c2ccccc2)N3)C1 (configuration not stated)	-21	-1	3	3	-87	-93	·	·
CC1=C2NC(N)=[N+](Cc3ccccc3)CC2n2c(=O)n(-c3ccccc3)c(=O)n2C1 (configuration not stated)	·	0	6	-3	-4	1	·	·
CC(C)CSc1ncccc1-c1nc2ccccc2[nH]1	·	0	0	0	-2	-8	·	·
CCCC1CCC2(CCC(=O)N2CCSc2ccccc2)CC1 (configuration not stated)	·	1	3	6	4	4	·	·
O=C(CCS(=O)(=O)c1ccccc1F)Nc1ccc(N2CCN(Cc3ccccc3)CC2)cc1	7	-1	-8	-9	11*	4	3	6
Cc1cccc(NC2=C(Cl)C(=O)OC2OC(C)C)c1 (configuration not stated)	12	0	3	-6	10*	7	6	1
COc1cccc(NC(=O)CN(c2ccc(C)cc2)S(=O)(=O)c2c(C)nn(C)c2C)c1	-10	0	1	-7	2	12*	-2	2
NC(N)=N/N=C(\N=Nc1ccccc1)c1ccc(Cl)cc1	6	0	-9	11	10*	10	4	1
CC(=O)OC12CCCN(C1)/C(=C/c1ccc(Cl)cc1)C2 (configuration not stated)	·	0	0	-6	3	-3	·	·
Cn1ncc2nc[nH]c(=O)c21	9	1	0	10	10*	1	-4	-2
COc1ccc(NC(=O)C2CC(=O)OC2c2ccccc2)cc1 (configuration not stated)	2	0	-4	-2	10*	6	-5	-1
Clc1cccc(Cl)c1OCCCCN1CCCCC1	-1	0	-2	3	12*	-3	2	0
CC(C)(C)c1ccc(-c2nnc(SCC(=O)Nc3ccc(Oc4ccccc4)cc3)n2Cc2ccco2)cc1	·	0	-3	-2	-2	2	·	·
O=C(CSc1nc2[nH]ncc2c(=O)[nH]1)NCc1ccc(F)cc1	-2	0	-2	-4	12*	4	-6	-3
O=S(=O)(Cc1ccc(Cl)cc1)C1CCCCC1O (configuration not stated)	10	0	-3	10	11*	5	-4	-1
CCn1c2c(c(C)cc1=O)C(=O)CC(C)(C)C2	12	0	7	4	0	-1	·	·
O=C(NC1CCCCN(Cc2ccc(OC(F)(F)F)cc2)C1=O)c1cccc(C(F)(F)F)c1 (configuration not stated)	·	0	3	6	-1	-5	·	·
CCOC(=O)[C@]12CCCC=C1N(CCCOC)C(=O)[C@@H]2CC(=O)NCc1cccc(C(F)(F)F)c1	·	0	-6	-7	0	0	·	·
CC(C)(C)NC(=O)NC(=O)COC(=O)Cc1c(Cl)cccc1Cl	6	0	0	-3	9.8*	-5	-1	2

Bioassay records as filed in PubChem BioAssay.
